This note sets out measurements from ChEMBL document CHEMBL3861953 (J Med Chem, 2016).

Each structure is given as a SMILES string. Converted amounts (≈) assume the structure as drawn. The source made the active and inactive calls. No cut-off for these calls is given here.

Tested on in one series: not listed separately
Kind of series: Inhibition of recombinant Mycobacterium tuberculosis InhA expressed in Escherichia coli Rosetta (DE3) pLysS using 2-trans-decenoyl-N-acetylcyste-amine as substrate in presence of NADH by spectrophotometric method.
Conditions: not given
An outline of the steps:
(§1)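 His-tagged InhA purified by Ni-chelate then gel filtration. Assay at 25 °C in 30 mM PIPES, 150 mM NaCl, 1 mM EDTA, pH 6.8 with 200 µM trans-2-decenoyl-N-acetylcysteamine, 100 µM NADH, 1 µg enzyme. Initial rate of A340 decrease over 120 s. DMSO 0.1%; triplicates; triclosan positive control.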
For `O=C(O)[C@H](Cc1c[nH]c2ccccc12)N1C(=O)/C(=C/c2ccc(Cl)cc2)SC1=S`, the IC50 amounted to 19.7 µM.

For `CN(C)c1ccc(/C=C2\SC(=S)N([C@@H](Cc3c[nH]c4ccccc34)C(=O)O)C2=O)cc1` (stereo in doubt; 24), the IC50 stood at 14.7 µM.

With `CC(C)CC(N1C(=O)/C(=C/c2ccc(N(C)C)c3ccccc23)SC1=S)P(=O)(O)O` (stereo unspecified), the IC50 was 19.1 µM.

Take `O=C(O)[C@H](Cc1c[nH]c2ccccc12)N1C(=O)/C(=C/c2c3ccccc3c(Cl)c3ccccc23)SC1=S`: the IC50 stood at 2.9 µM.

For the compound `O=C(O)[C@@H](Cc1c[nH]c2ccccc12)N1C(=O)/C(=C/c2ccc(N(CCCl)CCCl)cc2)SC1=S`, the IC50 came out at 15.2 µM.

In the case of `CN(C)c1ccc(/C=C2\SC(=S)N([C@@H](Cc3c[nH]c4ccccc34)C(=O)O)C2=O)cc1` (stereo in doubt; 12), the IC50 is 28.6 µM.

For the compound `CN(C)c1ccc(/C=C2\SC(=S)N([C@@H](Cc3c[nH]c4ccccc34)C(=O)O)C2=O)c2ccccc12`, the IC50 is 19.1 µM.

`Cc1ccc(/C=C2\SC(=S)N([C@@H](Cc3c[nH]c4ccccc34)C(=O)O)C2=O)c2ccccc12`: the IC50 was determined as 8.7 µM.

On to `O=C(O)[C@H](Cc1c[nH]c2ccccc12)N1C(=O)/C(=C/c2ccc(Cl)cc2Cl)SC1=S`, for which the IC50 is 9.5 µM.

Regarding `CCN(CC)c1ccc(/C=C2\SC(=S)N([C@@H](CC(C)C)C(=O)O)C2=O)cc1`, the IC50 amounted to 22.4 µM.

For another series, the system named is Klebsiella pneumoniae. Kind of series: Toxicity against Klebsiella pneumoniae at 10 uM.
Conditions: not given
With `O=C(O)[C@H](Cc1c[nH]c2ccccc12)N1C(=O)/C(=C/c2ccc(Cl)cc2)SC1=S`, the Activity result is given as “Non-Toxic”.

For the compound `CN(C)c1ccc(/C=C2\SC(=S)N([C@@H](Cc3c[nH]c4ccccc34)C(=O)O)C2=O)cc1` (stereo in doubt; 24), the Activity result was “Non-Toxic”.

As for `CC(C)CC(N1C(=O)/C(=C/c2ccc(N(C)C)c3ccccc23)SC1=S)P(=O)(O)O` (stereo unspecified), the Activity result is on record as “Non-Toxic”.

Take `O=C(O)[C@H](Cc1c[nH]c2ccccc12)N1C(=O)/C(=C/c2c3ccccc3c(Cl)c3ccccc23)SC1=S`: the Activity result is reported as “Non-Toxic”.

On to `O=C(O)[C@@H](Cc1c[nH]c2ccccc12)N1C(=O)/C(=C/c2ccc(N(CCCl)CCCl)cc2)SC1=S`, for which the Activity result is on record as “Non-Toxic”.

Regarding `CN(C)c1ccc(/C=C2\SC(=S)N([C@@H](Cc3c[nH]c4ccccc34)C(=O)O)C2=O)c2ccccc12`, the Activity entry is listed as “Non-Toxic”.

For the compound `Cc1ccc(/C=C2\SC(=S)N([C@@H](Cc3c[nH]c4ccccc34)C(=O)O)C2=O)c2ccccc12`, the Activity result was “Non-Toxic”.

For the compound `O=C(O)[C@H](Cc1c[nH]c2ccccc12)N1C(=O)/C(=C/c2ccc(Cl)cc2Cl)SC1=S`, the Activity result was “Non-Toxic”.

`CCN(CC)c1ccc(/C=C2\SC(=S)N([C@@H](CC(C)C)C(=O)O)C2=O)cc1`: the Activity result is listed as “Non-Toxic”.

The test system of a further series is Mycobacterium tuberculosis. Kind of series: Inhibition of recombinant Mycobacterium tuberculosis InhA expressed in Escherichia coli Rosetta (DE3) pLysS at 30 uM using 2-trans-decenoyl-N-acetylcyste-amine as substrate measured for 120 sec in presence of NADH by spectrophotometric method.
Conditions: not given
An outline of the steps:
as §1
For `O=C(O)[C@H](Cc1c[nH]c2ccccc12)N1C(=O)/C(=C/c2ccc(Cl)cc2)SC1=S`, the inhibition result is “Active”.

On to `CC(C)CC(N1C(=O)/C(=C/c2ccc(N(C)C)c3ccccc23)SC1=S)P(=O)(O)O` (stereo unspecified), for which the inhibition entry is “Active”.

As to `O=C(O)[C@H](Cc1c[nH]c2ccccc12)N1C(=O)/C(=C/c2c3ccccc3c(Cl)c3ccccc23)SC1=S`, the inhibition result was “Active”.

`O=C(O)[C@@H](Cc1c[nH]c2ccccc12)N1C(=O)/C(=C/c2ccc(N(CCCl)CCCl)cc2)SC1=S`: the inhibition entry is “Active”.

On to `CN(C)c1ccc(/C=C2\SC(=S)N([C@@H](Cc3c[nH]c4ccccc34)C(=O)O)C2=O)c2ccccc12`, for which the inhibition result was “Active”.

As to `Cc1ccc(/C=C2\SC(=S)N([C@@H](Cc3c[nH]c4ccccc34)C(=O)O)C2=O)c2ccccc12`, the inhibition entry is “Active”.

As for `O=C(O)[C@H](Cc1c[nH]c2ccccc12)N1C(=O)/C(=C/c2ccc(Cl)cc2Cl)SC1=S`, the inhibition entry is “Active”.

As to `CCN(CC)c1ccc(/C=C2\SC(=S)N([C@@H](CC(C)C)C(=O)O)C2=O)cc1`, the inhibition entry is “Active”.

A further series has as its system Enterococcus faecalis. Kind of series: Antimicrobial activity against Enterococcus faecalis ATCC 29212 assessed as inhibition of bacterial growth measured after 24 hrs using p-iodonitrotetrazolium violet by broth dilution method. Conditions: ATCC 29212, 24 h. The class given is functional. An outline of the steps: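 E. faecalis ATCC 29212 in Mueller-Hinton broth. Compounds were taken up at 2 mg/ml in DMSO (stock) and doubling dilutions were made in MHB. Inoculum was 1-5 × 10^5 final, incubated 37°C for 24 h, with sterility, growth and DMSO solvent controls. Growth was read by reduction of INT (2 mg/ml solution, several hours) to formazan. MIC was the lowest concentration with no red-purple colour or visible turbidity.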
Consider `O=C(O)[C@H](Cc1c[nH]c2ccccc12)N1C(=O)/C(=C/c2c3ccccc3c(Cl)c3ccccc23)SC1=S`, for which the MIC amounted to 0.57 µM (≈ 0.31 µg/mL).

As for `Cc1ccc(/C=C2\SC(=S)N([C@@H](Cc3c[nH]c4ccccc34)C(=O)O)C2=O)c2ccccc12`, the MIC stood at 2.6 µM (≈ 1.23 µg/mL).

The test system of a further series is Mycobacterium marinum. Kind of series: Antimycobacterial activity against LuxABCDE expressing Mycobacterium marinum measured after 48 hrs by luminescence based serial dilution assay. It counts as functional.
Conditions: not given
The method in brief: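 LuxABCDE-expressing M. marinum was grown shaking at 32°C in 7H9 with OADC to OD600 0.8-1. 10^5 bacteria per well were exposed to compounds (submicromolar to submillimolar) in 7H9 with 0.5% v/v DMSO at 32°C. Luminescence was followed for 48 h, with amikacin 10 µM as control. MIC was the lowest concentration giving significant signal reduction versus DMSO control at 48 h.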
As for `CN(C)c1ccc(/C=C2\SC(=S)N([C@@H](Cc3c[nH]c4ccccc34)C(=O)O)C2=O)cc1` (stereo in doubt; 24), the MIC came out at 2.08 µM (≈ 0.939 µg/mL).

In turn, `CN(C)c1ccc(/C=C2\SC(=S)N([C@@H](Cc3c[nH]c4ccccc34)C(=O)O)C2=O)cc1` (stereo in doubt; 12) displayed an MIC of 22.17 µM (≈ 10 µg/mL).

Staying with this series, now noted: Mycobacterium marinum, 48 h; read-out: MIC.
Turning to `O=C(O)[C@H](Cc1c[nH]c2ccccc12)N1C(=O)/C(=C/c2ccc(Cl)cc2)SC1=S`, the MIC came to 21.1 µM (≈ 9.32 µg/mL).

As for `CC(C)CC(N1C(=O)/C(=C/c2ccc(N(C)C)c3ccccc23)SC1=S)P(=O)(O)O` (stereo unspecified), the MIC amounted to 21.6 µM (≈ 10 µg/mL).

As for `O=C(O)[C@H](Cc1c[nH]c2ccccc12)N1C(=O)/C(=C/c2c3ccccc3c(Cl)c3ccccc23)SC1=S`, the MIC amounted to 184 µM (≈ 100 µg/mL).

Turning to `O=C(O)[C@@H](Cc1c[nH]c2ccccc12)N1C(=O)/C(=C/c2ccc(N(CCCl)CCCl)cc2)SC1=S`, the MIC was 18.3 µM (≈ 10 µg/mL).

With `CN(C)c1ccc(/C=C2\SC(=S)N([C@@H](Cc3c[nH]c4ccccc34)C(=O)O)C2=O)c2ccccc12`, the MIC worked out at 1.99 µM (≈ 0.998 µg/mL).

For `Cc1ccc(/C=C2\SC(=S)N([C@@H](Cc3c[nH]c4ccccc34)C(=O)O)C2=O)c2ccccc12`, the MIC amounted to 0.21 µM (≈ 0.0992 µg/mL).

As for `O=C(O)[C@H](Cc1c[nH]c2ccccc12)N1C(=O)/C(=C/c2ccc(Cl)cc2Cl)SC1=S`, the MIC was 21 µM (≈ 10 µg/mL).

Turning to `CCN(CC)c1ccc(/C=C2\SC(=S)N([C@@H](CC(C)C)C(=O)O)C2=O)cc1`, the MIC came to 2.46 µM (≈ 1 µg/mL).

The test system of the next series is Mycobacterium marinum. Kind of series: Antivirulence activity against Mycobacterium marinum assessed as Dictyostelium discoideum phagocytic plaque formation at 10 uM preincubated for 2 to 3 hrs followed by Dictyostelium discoideum addition measured after 5 to 9 days in presence of Klebsiella pneumoniae relative to control. It counts as functional.
Conditions: not given
An outline of the steps:
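Mixed lawn of mid-log Mm pellet resuspended in equal volume of overnight non-virulent Kp culture diluted 10-5; 50 µl spread on SM agar containing compound (10 µM), dried 2-3 h, then 103 Dictyostelium cells added. Incubated 5-9 days at 25 °C; phagocytic plaque diameter scored 0-4 versus DMSO control.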
As for `O=C(O)[C@H](Cc1c[nH]c2ccccc12)N1C(=O)/C(=C/c2ccc(Cl)cc2)SC1=S`, the outcome was Active.

For the compound `CC(C)CC(N1C(=O)/C(=C/c2ccc(N(C)C)c3ccccc23)SC1=S)P(=O)(O)O` (stereo unspecified), the result was Active.

Regarding `O=C(O)[C@H](Cc1c[nH]c2ccccc12)N1C(=O)/C(=C/c2c3ccccc3c(Cl)c3ccccc23)SC1=S`, the result was Active.

For `O=C(O)[C@@H](Cc1c[nH]c2ccccc12)N1C(=O)/C(=C/c2ccc(N(CCCl)CCCl)cc2)SC1=S`, the result was Active.

Turning to `CN(C)c1ccc(/C=C2\SC(=S)N([C@@H](Cc3c[nH]c4ccccc34)C(=O)O)C2=O)c2ccccc12`, the outcome was Active.

Regarding `Cc1ccc(/C=C2\SC(=S)N([C@@H](Cc3c[nH]c4ccccc34)C(=O)O)C2=O)c2ccccc12`, the outcome was Active.

Take `O=C(O)[C@H](Cc1c[nH]c2ccccc12)N1C(=O)/C(=C/c2ccc(Cl)cc2Cl)SC1=S`: the result was Active.

Take `CCN(CC)c1ccc(/C=C2\SC(=S)N([C@@H](CC(C)C)C(=O)O)C2=O)cc1`: the outcome was Active.

Tested on in another series: not listed separately
Kind of series: Toxicity against Dictyostelium discoideum at 10 uM.
Conditions: not given
With `O=C(O)[C@H](Cc1c[nH]c2ccccc12)N1C(=O)/C(=C/c2ccc(Cl)cc2)SC1=S`, the Activity result was “Non-Toxic”.

For `CN(C)c1ccc(/C=C2\SC(=S)N([C@@H](Cc3c[nH]c4ccccc34)C(=O)O)C2=O)cc1` (stereo in doubt; 24), the Activity entry is recorded as “Non-Toxic”.

Consider `CC(C)CC(N1C(=O)/C(=C/c2ccc(N(C)C)c3ccccc23)SC1=S)P(=O)(O)O` (stereo unspecified), for which the Activity result is reported as “Non-Toxic”.

For the compound `O=C(O)[C@H](Cc1c[nH]c2ccccc12)N1C(=O)/C(=C/c2c3ccccc3c(Cl)c3ccccc23)SC1=S`, the Activity result is on record as “Non-Toxic”.

Take `O=C(O)[C@@H](Cc1c[nH]c2ccccc12)N1C(=O)/C(=C/c2ccc(N(CCCl)CCCl)cc2)SC1=S`: the Activity result is “Non-Toxic”.

As to `CN(C)c1ccc(/C=C2\SC(=S)N([C@@H](Cc3c[nH]c4ccccc34)C(=O)O)C2=O)c2ccccc12`, the Activity result was “Non-Toxic”.

For `Cc1ccc(/C=C2\SC(=S)N([C@@H](Cc3c[nH]c4ccccc34)C(=O)O)C2=O)c2ccccc12`, the Activity entry is “Non-Toxic”.

On to `O=C(O)[C@H](Cc1c[nH]c2ccccc12)N1C(=O)/C(=C/c2ccc(Cl)cc2Cl)SC1=S`, for which the Activity entry is “Non-Toxic”.

On to `CCN(CC)c1ccc(/C=C2\SC(=S)N([C@@H](CC(C)C)C(=O)O)C2=O)cc1`, for which the Activity entry was “Non-Toxic”.
